According to PMC4304654 (Bioorganic & medicinal chemistry, 2012):
Converted amounts (≈) assume the structure as drawn.

Columns and labels:
[1] = Aqueous solubility in the sodium acetate buffer of the fibrillization assay; format: physicochemical
[2] = Brain and plasma levels 1 h after i.p. administration of 5 mg/kg; format: in vivo, B6C3F1 mice; settings: mice
Method in brief: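 Mice got a single i.p. 5 mg/kg dose of test compound and were sacrificed 1 h later. Perfused brain hemispheres were sonicated in 10 mM ammonium acetate, pH 5.7 (50% w/v). Plasma came from EDTA-treated blood spun 10 min at 4500g, 4 °C. Samples were acetonitrile-precipitated and spun at 15000g. Supernatants went to LC-MS/MS (MRM, C18, 35 °C) and were quantified against matrix-matched linear standard curves.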

[3] = target: K18 tau fragment (amino acids 244–369) bearing the P301L mutation (K18PL) (Homo sapiens, UniProt P10636, P618L); experiment: Heparin-induced K18PL tau fibrillization, thioflavin-T; format: biochemical
Method in brief: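 Heparin-induced fibrillization of the P301L K18 tau fragment (residues 244–369) in sodium acetate buffer, with test compound at a range of concentrations, each in triplicate. Read-out is thioflavin-T fluorescence of cross-beta fibrils. IC50 comes from a sigmoidal fit of the concentration-response, from one curve fit or the mean of 2 or more separate analyses. Maximal % inhibition is also reported.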

Chain of K18 tau fragment (amino acids 244–369) bearing the P301L mutation (K18PL) (P10636 561-686 P618L): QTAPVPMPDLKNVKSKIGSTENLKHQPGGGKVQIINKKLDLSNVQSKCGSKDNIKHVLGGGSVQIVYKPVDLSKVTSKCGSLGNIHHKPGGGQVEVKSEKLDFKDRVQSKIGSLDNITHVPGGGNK

With `CCOC(=O)c1nn(-c2ccc(F)cc2)c(=O)c2c(N)scc12` [Compound 26, Ethyl 5-amino-3-(4-fluorophenyl)-4-oxo-3,4-dihydrothieno[3,4-d]pyridazine-1-carboxylate] the solubility [1] was greater than 200 µM.
`CCOC(=O)c1nn(-c2ccccc2Cl)c(=O)c2c(N)scc12` [Compound 27, Ethyl 5-amino-3-(2-chlorophenyl)-4-oxo-3,4-dihydrothieno-[3,4-d]pyridazine-1-carboxylate] showed a solubility [1] of 12.8 µM (≈ 4.48 µg/mL).
`CCOC(=O)c1nn(-c2cccc(Cl)c2)c(=O)c2c(N)scc12` [Compound 28, Ethyl 5-amino-3-(3-chlorophenyl)-4-oxo-3,4-dihydrothieno-[3,4-d]pyridazine-1-carboxylate] showed a solubility [1] of 32 µM (≈ 11.2 µg/mL).
`CCOC(=O)c1nn(-c2ccc(C(F)(F)F)cc2)c(=O)c2c(N)scc12` [Compound 30, Ethyl 5-amino-4-oxo-3-(4-(trifluoromethyl)phenyl)-3,4-dihydrothieno[3,4-d]pyridazine-1-carboxylate] gave a solubility [1] of 32 µM (≈ 12.3 µg/mL).
`CCOC(=O)c1nn(-c2ccc(OC(F)(F)F)cc2)c(=O)c2c(N)scc12` [Compound 31, Ethyl 5-amino-4-oxo-3-(4-(trifluoromethoxy)phenyl)-3,4-dihydrothieno[3,4-d]pyridazine-1-carboxylate] showed a solubility [1] of 12.8 µM (≈ 5.11 µg/mL).
Work on `CCOC(=O)c1nn(-c2ccc(O)cc2)c(=O)c2c(N)scc12` [Compound 32, Ethyl 5-amino-3-(4-hydroxyphenyl)-4-oxo-3,4-dihydrothieno[3,4-d]pyridazine-1-carboxylate] yielded a solubility [1] of 12.8 µM (≈ 4.24 µg/mL).
`CCOC(=O)c1nn(-c2ccc(C(C)C)cc2)c(=O)c2c(N)scc12` [Compound 33, Ethyl 5-amino-3-(4-isopropylphenyl)-4-oxo-3,4-dihydrothieno[3,4-d]pyridazine-1-carboxylate] gave a solubility [1] of 32 µM (≈ 11.4 µg/mL).
Compound `Nc1scc2c(C(=O)O)nn(-c3ccc(F)cc3)c(=O)c12` [Compound 34, 5-Amino-3-(4-fluorophenyl)-4-oxo-3,4-dihydrothieno[3,4-d]pyridazine-1-carboxylic acid] has a solubility [1] greater than 200 µM.
For `Nc1scc2c(C(=O)O)nn(-c3ccccc3Cl)c(=O)c12` [Compound 35, 5-Amino-3-(2-chlorophenyl)-4-oxo-3,4-dihydrothieno[3,4-d]pyridazine-1-carboxylic acid], the solubility [1] was greater than 200 µM.
`Nc1scc2c(C(=O)O)nn(-c3cccc(Cl)c3)c(=O)c12` [Compound 36, 5-Amino-3-(3-chlorophenyl)-4-oxo-3,4-dihydrothieno[3,4-d]pyridazine-1-carboxylic acid] showed a solubility [1] of 32 µM (≈ 10.3 µg/mL).
`Nc1scc2c(C(=O)O)nn(-c3ccc(C(F)(F)F)cc3)c(=O)c12` [Compound 38, 5-Amino-4-oxo-3-(4-(trifluoromethyl)phenyl)-3,4-dihydrothieno[3,4-d]pyridazine-1-carboxylic acid] showed a solubility [1] greater than 200 µM.
`Nc1scc2c(C(=O)O)nn(-c3ccc(OC(F)(F)F)cc3)c(=O)c12` [Compound 39, 5-Amino-4-oxo-3-(4-(trifluoromethoxy)phenyl)-3,4-dihydrothieno[3,4-d]pyridazine-1-carboxylic acid] gave a solubility [1] greater than 200 µM.
`Nc1scc2c(C(=O)O)nn(-c3ccc(O)cc3)c(=O)c12` [Compound 40, 5-Amino-3-(4-hydroxyphenyl)-4-oxo-3,4-dihydrothieno[3,4-d]pyridazine-1-carboxylic acid] gave a solubility [1] greater than 200 µM.
`Nc1scc2c(C(=O)NC3CC3)nn(-c3ccccc3Cl)c(=O)c12` [Compound 45, 5-Amino-3-(2-chlorophenyl)-N-cyclopropyl-4-oxo-3,4-dihydrothieno[3,4-d]pyridazine-1-carboxamide] showed a solubility [1] of 80 µM (≈ 28.9 µg/mL).
Compound `CC(C)NC(=O)c1nn(-c2cccc(Cl)c2)c(=O)c2c(N)scc12` [Compound 46, 5-Amino-3-(3-chlorophenyl)-N-isopropyl-4-oxo-3,4-dihydrothieno[3,4-d]pyridazine-1-carboxamide] has a solubility [1] of 32 µM (≈ 11.6 µg/mL).
In the case of `Nc1scc2c(C(=O)NC3CC3)nn(-c3ccc(C(F)(F)F)cc3)c(=O)c12` [Compound 47, 5-Amino-N-cyclopropyl-4-oxo-3-(4-(trifluoromethyl)-phenyl)-3,4-dihydrothieno[3,4-d]pyridazine-1-carboxamide], the solubility [1] is reported as 80 µM (≈ 31.6 µg/mL).
For `CC(C)NC(=O)c1nn(-c2ccc(OC(F)(F)F)cc2)c(=O)c2c(N)scc12` [Compound 48, 5-Amino-N-isopropyl-4-oxo-3-(4-(trifluoromethoxy)-phenyl)-3,4-dihydrothieno[3,4-d]pyridazine-1-carboxamide], the solubility [1] was 80 µM (≈ 33 µg/mL).
Compound `CC(C)NC(=O)c1nn(-c2ccc(O)cc2)c(=O)c2c(N)scc12` [Compound 49, 5-Amino-3-(4-hydroxyphenyl)-N-isopropyl-4-oxo-3,4-dihydrothieno[3,4-d]pyridazine-1-carboxamide] has a solubility [1] greater than 200 µM.
In the case of `CC(C)c1ccc(-n2nc(C(=O)NC3CC3)c3csc(N)c3c2=O)cc1` [Compound 50, 5-Amino-N-cyclopropyl-3-(4-isopropylphenyl)-4-oxo-3,4-dihydrothieno[3,4-d]pyridazine-1-carboxamide], the solubility [1] is reported as 80 µM (≈ 29.5 µg/mL).
Work on `CCOC(=O)c1c(C(=O)c2ccccc2)csc1N` [Compound 54, Ethyl 2-amino-4-benzoylthiophene-3-carboxylate] yielded a solubility [1] greater than 200 µM.
With `Cc1n[nH]c(=O)c2c(N)scc12` [Compound 55, 7-Amino-4-methylthieno[3,4-d]pyridazin-1(2H)-one] the “Plasma levels 1 h after dosing” value ([2]; 5 mg/kg i.p.) was “low plasma levels”, the Brain level ([2]; 1 h after 5 mg/kg i.p.) was “BLD ^d” and the Plasma level ([2]; 1 h after 5 mg/kg i.p.) was “BLD ^d”. For the same compound, the “Inhibition in the K18PL fibrillization assay” value (from here on “Inhibition”) [3] was “near full inhibition” and the solubility [1] was greater than 200 µM.
For `Cc1nn(C)c(=O)c2c(N)scc12` [Compound 56, 7-Amino-2,4-dimethylthieno[3,4-d]pyridazin-1(2H)-one], the Brain level ([2]; 1 h after 5 mg/kg i.p.) was “BLD ^d”, the “Inhibition” value [3] was “near full inhibition” and the solubility [1] was greater than 200 µM.
For `Cc1nn(C(C)C)c(=O)c2c(N)scc12` [Compound 57, 7-Amino-2-isopropyl-4-methylthieno[3,4-d]pyridazin-1(2H)-one], the solubility [1] was 80 µM (≈ 17.9 µg/mL).
Work on `Cc1nn(CC(F)(F)F)c(=O)c2c(N)scc12` [Compound 58, 7-Amino-4-methyl-2-(2,2,2-trifluoroethyl)thieno[3,4-d]pyridazin-1(2H)-one] yielded a solubility [1] greater than 200 µM.
`Cc1nn(C2CCCCC2)c(=O)c2c(N)scc12` [Compound 59, 7-Amino-2-cyclohexyl-4-methylthieno[3,4-d]pyridazin-1(2H)-one] gave a solubility [1] greater than 200 µM.
In the case of `Cc1nn(-c2ccccn2)c(=O)c2c(N)scc12` [Compound 60, 7-Amino-4-methyl-2-(pyridin-2-yl)thieno[3,4-d]pyridazin-1(2H)-one], the solubility [1] is reported as greater than 200 µM.
Compound `Cc1nn(-c2cccnc2)c(=O)c2c(N)scc12` [Compound 61, 7-Amino-4-methyl-2-(pyridin-3-yl)thieno[3,4-d]pyridazin-1(2H)-one] has a solubility [1] greater than 200 µM.
Work on `Cc1nn(-c2ccc(Cl)cc2)c(=O)c2c(N)scc12` [Compound 63, 7-Amino-2-(4-chlorophenyl)-4-methylthieno[3,4-d]pyridazin-1(2H)-one] yielded a solubility [1] of 80 µM (≈ 23.3 µg/mL).
In the case of `Nc1scc2c(-c3ccccc3)nn(CC(F)(F)F)c(=O)c12` [Compound 64, 7-Amino-4-phenyl-2-(2,2,2-trifluoroethyl)thieno[3,4-d]pyridazin-1(2H)-one], the solubility [1] is reported as greater than 200 µM.
In the case of `CC(C)n1nc(-c2ccccc2)c2csc(N)c2c1=O` [Compound 65, 7-Amino-2-isopropyl-4-phenylthieno[3,4-d]pyridazin-1(2H)-one], the solubility [1] is reported as greater than 200 µM.
`CCOC(=O)c1nn(-c2ccc(Cl)cc2)c(=O)c2c(NC)scc12` [Compound 66, Ethyl 3-(4-chlorophenyl)-5-(methylamino)-4-oxo-3,4-dihydrothieno[3,4-d]pyridazine-1-carboxylate] gave a solubility [1] of 80 µM (≈ 29.1 µg/mL).
In the case of `CCOC(=O)c1nn(-c2ccc(Cl)cc2)c(=O)c2c(N)sc(Cl)c12` [Compound 67, Ethyl 5-amino-7-chloro-3-(4-chlorophenyl)-4-oxo-3,4-dihydrothieno[3,4-d]pyridazine-1-carboxylate], the “Inhibition” value [3] is reported as “near full inhibition” and the solubility [1] is reported as 32 µM (≈ 12.3 µg/mL).
With `CCOC(=O)c1nn(-c2ccc(Cl)cc2)c(=O)c2c(N)sc(Br)c12` [Compound 68, Ethyl 5-amino-7-bromo-3-(4-chlorophenyl)-4-oxo-3,4-dihydrothieno[3,4-d]pyridazine-1-carboxylate] the “Inhibition” value [3] was “near full inhibition” and the solubility [1] was 12.8 µM (≈ 5.49 µg/mL).
With `CCOC(=O)c1nn(-c2ccc(Cl)cc2)c(=O)c2c1C(O)NC2=O` (stereo not shown) [Compound 69, Ethyl 2-(4-chlorophenyl)-5-hydroxy-1,7-dioxo-2,5,6,7-tetrahydro-1H-pyrrolo[3,4-d]pyridazine-4-carboxylate] the solubility [1] was greater than 200 µM.
With `O=C(O)c1nn(-c2ccc(F)cc2)c(=O)c2c1CSC2=O` [Compound 70, 3-(4-Fluorophenyl)-4,5-dioxo-3,4,5,7-tetrahydrothieno[3,4-d]pyridazine-1-carboxylic acid] the “Inhibition” value [3] was “near full inhibition” and the solubility [1] was greater than 200 µM.
In the case of `CC(C)NC(=O)c1nn(-c2ccc(Cl)cc2)c(=O)c2c1CSC2=O` [Compound 72, 3-(4-Chlorophenyl)-N-isopropyl-4,5-dioxo-3,4,5,7-tetrahydrothieno[3,4-d]pyridazine-1-carboxamide], the “Brain penetration” value ([2]; 1 h after 5 mg/kg i.p.) is reported as “not brain-penetrant” and the “Inhibition” value [3] is reported as “near full inhibition”.
